Measurements from different studies.
Protocols differ between the studies behind these lines.
Target: Tyrosine-protein kinase ZAP-70 (ZAP70, Homo sapiens, UniProt P43403)
Sequence (P43403 1-619, as in one of the studies): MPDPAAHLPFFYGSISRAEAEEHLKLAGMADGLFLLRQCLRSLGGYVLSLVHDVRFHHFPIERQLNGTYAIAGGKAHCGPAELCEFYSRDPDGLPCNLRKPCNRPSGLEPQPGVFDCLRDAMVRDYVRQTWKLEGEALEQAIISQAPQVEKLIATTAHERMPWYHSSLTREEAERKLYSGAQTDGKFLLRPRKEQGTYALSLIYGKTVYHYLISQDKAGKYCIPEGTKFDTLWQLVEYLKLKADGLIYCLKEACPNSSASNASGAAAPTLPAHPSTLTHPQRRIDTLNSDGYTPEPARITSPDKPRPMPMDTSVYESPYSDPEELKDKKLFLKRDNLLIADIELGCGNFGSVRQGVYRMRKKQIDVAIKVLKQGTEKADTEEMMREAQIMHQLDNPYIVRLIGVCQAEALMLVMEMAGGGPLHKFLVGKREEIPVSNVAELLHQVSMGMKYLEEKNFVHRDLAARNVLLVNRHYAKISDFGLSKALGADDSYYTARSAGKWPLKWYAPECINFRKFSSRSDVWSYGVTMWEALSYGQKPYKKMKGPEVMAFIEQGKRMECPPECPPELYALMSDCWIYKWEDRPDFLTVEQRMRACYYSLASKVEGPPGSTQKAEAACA

| Compound | observed | action | technique | concentration | endpoint | result |
| --- | --- | --- | --- | --- | --- | --- |
| COc1cc(-c2cn(C3CCc4ccccc4N(CC(F)(F)F)C3=O)nn2)ccc1-n1ccc(C)n1 (stereo not shown) | cell-free assay |  | competition with immobilised ligand | 1 µM | remaining binding | 82% |
| CCN(CC)CCNC(=O)c1c(C)[nH]c(/C=C2\C(=O)Nc3ccc(F)cc32)c1C | enzyme activity | inhibitor |  | 1 µM | remaining activity | 110% |
| Nc1nc(Nc2ccc(S(N)(=O)=O)cc2)nn1C(=O)c1c(F)cccc1F | cell-free assay |  |  | 0.5 µM | remaining signal | 94.8% |
| CNC(=O)c1cc(Oc2ccc(NC(=O)Nc3ccc(Cl)c(C(F)(F)F)c3)cc2)ccn1 | enzyme activity | inhibitor |  | 0.3 µM | inhibition | -1% |
| CCN(CC)c1ccc(C2=NNC(=O)CC2C)cc1[N+](=O)[O-] (stereo not shown) | enzyme activity | inhibitor |  | 10 µM | remaining activity | 67% |
| Cc1ccc(C(=O)Nc2ccc(CN3CCN(C)CC3)c(C(F)(F)F)c2)cc1C#Cc1cnc2cccnn12 | enzyme activity | inhibitor |  | 23.5 nM | remaining activity | 99% |
| FC(F)(F)Oc1cccc(-c2cnc3ccc(-c4ccncc4)nn23)c1 | enzyme activity | inhibitor | radiometric | 5 µM | activity vs control | 104% |
| C[C@H](c1ccc(F)cc1)N(Cc1cccc(C(=O)O)c1)C(=O)c1cnc2ccccc2c1 | cell-free assay |  | competition with immobilised ligand | 1 µM | remaining binding | 96% |
| CNCc1ccc(-c2cc(-c3nc(-c4ccc(S(=O)(=O)C(C)C)cc4)cnc3N)on2)cc1 | enzyme activity | inhibitor |  | 2 µM | inhibition | 0% |
| CC(C)(C)c1nc2c(s1)c1nc(N)ncc1c1ccc(NS(=O)(=O)c3c(F)cccc3F)c(F)c12 | enzyme activity | inhibitor | radiometric | 1 µM | remaining activity | 95% |
| O=C(Nc1cnn(-c2csc(C(=O)NC3COC3)c2)c1)Nc1ccccc1Cl | enzyme activity | inhibitor |  | 5 µM | remaining activity | 102% |
| O=C1Nc2ccc(Cl)cc2C1=Cc1cc(Cl)c(O)c(Cl)c1 | cell-free assay |  |  | 0.5 µM | remaining signal | 95% |
| Cc1[nH]c(/C=C2\C(=O)Nc3ccc(F)cc32)c(C)c1C(=O)N[C@H]1CCN(C(=O)N(C)C)C1 | enzyme activity | inhibitor |  | 1 µM | remaining activity | 116% |
| O=C(N[C@H]1CCCCC/C=C\C2C[C@@]2(C(=O)O)NC(=O)[C@@H]2C[C@@H](Oc3ccncc3)CN2C1=O)OC1CCCC1 (stereo partly shown) | binding |  | competition with immobilised ligand | 1 µM | remaining binding | 96% |
| Cc1cc(NC(=O)c2cccc3cc(-c4cccc5[nH]nc(N)c45)ccc23)ccc1F | enzyme activity | inhibitor |  | 0.1 µM | activity vs control | 109% |
| CC/C(=N\NC(=O)NCc1cccc(O)c1)c1ccc(O)c(C)c1O | enzyme activity | inhibitor |  | 0.1 µM | inhibition | -2.1% |

| Compound | observed | action | technique | concentration | endpoint | result |
| --- | --- | --- | --- | --- | --- | --- |
| CS(=O)(=O)N1CCCC(NC(=O)[C@H](CCC2CCCCC2)NC(=O)c2ccc(CNc3ncnc4c3nnn4-c3ccccc3)cc2)C1 (stereo partly shown) | cell-free assay |  | competition with immobilised ligand | 0.1 µM | remaining binding | 100% |
| Cc1ccc(Nc2nccc(N(C)c3ccc4c(C)n(C)nc4c3)n2)cc1S(N)(=O)=O | enzyme activity | inhibitor |  | 0.5 µM | remaining activity | 92.6% |
| O=C(O)c1cc(-c2ccc(C3CCNCC3)cc2)c2ccc(-c3ccc(C(F)(F)F)cc3)cc2c1 | cell-free assay |  | competition with immobilised ligand | 1 µM | remaining binding | 100% |
| Cc1cnc(NC2CCOCC2)nc1-n1cnc(C(=O)NC(CN)c2cc(F)cc(Cl)c2)c1 (stereo not shown) | enzyme activity | inhibitor | radiometric | 1 µM | remaining activity | 115% |
| CN1CC(Oc2cnc(C#N)cc2-c2ccn3nc(NC(=O)C4CC4)cc3c2)C1 | enzyme activity | inhibitor |  | 1 µM | inhibition | 8% |
| CCCOc1ccc(OC)c(F)c1C(=O)c1ccc(C(=O)N[C@@H]2CNC[C@H]2NC(=O)c2ccc3[nH]ncc3c2)cc1 | enzyme activity | inhibitor |  | 10 µM | remaining activity | 90% |
| COCCOc1nc(-c2ccc(Cl)nc2)nc2c1CN(C(=O)c1ncn3ccccc13)CC2 | cell-free assay |  | competition with immobilised ligand | 0.1 µM | remaining binding | 95% |
| CCN(CC)CCNC(=O)c1c(C)[nH]c(/C=C2\C(=O)Nc3ccc(F)cc32)c1C | enzyme activity | inhibitor |  | 10 µM | inhibition | 11% |
| CC(=O)N1CCC(c2ccc(C(=O)NC(=N)N)cc2C(F)(F)F)CC1 | cell-free assay |  | competition with immobilised ligand | 1 µM | remaining binding | 100% |
| COc1cc2ncnc(Nc3ccc(Oc4ccccc4)c(C)c3C)c2cc1OC | enzyme activity | inhibitor |  | 1 µM | inhibition | -2% |
| O=C(Nc1ccc(Oc2ccc(F)cc2)cc1)N1CCc2ncccc2[C@H]1c1ccc(F)cc1 | cell-free assay |  | competition with immobilised ligand | 1 µM | remaining binding | 91% |
| COc1cc(/C=C/C(=O)CC(=O)/C=C/c2ccc(O)c(OC)c2)ccc1O | enzyme activity | inhibitor |  | 1 µM | activity vs control | 108% |
| O=C(CSc1nc2nccnc2c(=O)n1CCc1ccccc1)Nc1nccs1 | enzyme activity | inhibitor |  | 10 µM | inhibition | 14% |
| O=C1NC(=O)c2cc(Nc3ccc(F)cc3)c(Nc3ccc(F)cc3)cc21 | cell-free assay |  |  | 0.5 µM | remaining signal | 78.8% |
| COc1cc(Nc2cnc(C#N)c(O[C@H](C)CN(C)C)n2)ncc1-c1cnn(C)c1 | enzyme activity | inhibitor | radiometric | 10 µM | remaining activity | 103% |
